Reference: ChEMBL document CHEMBL4390648, “Chemical synthesis, crystal structure, versatile evaluation of their biological activities and molecular simulations of novel pyrithiobac derivatives” (Eur J Med Chem, 2019)
Values after ≈ are worked out from the molar mass of the structure shown. Active and inactive are the calls of the source. No cut-off for these calls is given here.

What was measured:
[1] = system: Brassica rapa subsp. oleifera; assay: Herbicidal activity against Brassica campestris L assessed as inhibition of rape root growth at 10 mg/l root growth incubated for 48 hrs relative to control; type: functional
How it was run: (§1)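 Rape seeds soaked in distilled water for 4 h, then placed on filter paper wetted with inhibitor solution, 15 seeds per 6-cm dish. Germinated in the dark at 28 °C for 48 h. Mean length of 10 roots per plate measured.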

Ceratobasidium cereale [2] = assay: Antifungal activity against Rhizoctonia cerealis assessed as reduction in growth mycelium growth rate method relative to control; type: functional, organism-based
How it was run: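 EC50 against R. cerealis derived from mycelium growth-rate inhibition over a concentration series, using a probit fit: Probit = m(log10[I] − log10[EC50]) + 5.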

Candida albicans [3] = assay: Antifungal activity against Candida albicans isolate 17 grown in YNB medium incubated for 24 hrs by microdilution method; type: functional; conditions: isolate 17, 24 h
How it was run: (§2)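 C. albicans standard strain SC5314 and clinical isolates g5 and 17# tested by broth microdilution in YNB or RPMI 1640 medium. Plates incubated at 35 °C for up to 72 h, with visual readings taken at 24 h. MIC taken as the lowest concentration preventing visible growth.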

[4] = system: Botryosphaeria berengeriana; assay: Antifungal activity against Physalospora pyricola assessed as reduction in growth at 50 mg/l by mycelium growth rate method relative to control; type: functional
How it was run: (§3)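 Mycelium growth rate method against S. sclerotiorum, P. capsici, P. piricola, R. cerealis, W. anthracnose and R. bakanae. Each compound tested at 50 mg/L, with chlorothalonil and PTB as controls. Relative inhibitory ratio (%) calculated from mycelial growth.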

[5] = system: Brassica rapa subsp. oleifera; assay: Herbicidal activity against Brassica campestris L assessed as inhibition of rape root growth at 100 mg/l root growth incubated for 48 hrs relative to control; type: functional; how it was run: as §1
Sclerotinia sclerotiorum = assay: Antifungal activity against Sclerotinia sclerotiorum assessed as reduction in growth at 50 mg/l by mycelium growth rate method relative to control; type: functional; how it was run: as §3
Candida albicans [6] = assay: Inhibition of Candida albicans AHAS catalytic subunit at 10 uM using pyruvate as substrate measured after 30 mins by colorimetric method relative to control
How it was run: (§4)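 Colorimetric assay in 50 mM potassium phosphate pH 7.0 with 50 mM pyruvate, 1 mM thiamine diphosphate, 10 mM MgCl2 and 10 μM FAD. Incubated 30 min at 37 °C for plant AHAS and 30 °C for fungal AHAS. Acetolactate formed was then quantified.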

Tobacco mosaic virus [7] = assay: Antiviral activity against Tobacco mosaic virus inoculated in Nicotiana tabacum leaves assessed as passivation by measuring local lesion numbers at 100 mg/l pre-incubated with virus for 30 mins followed by inoculation and measured up to 4 days; type: functional
How it was run: (§5)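 Passivation assay: TMV mixed with an equal volume of compound solution for 30 min, then rubbed onto the left half of N. tabacum L. leaves. The right half received virus mixed with solvent as control. Local lesions counted 3–4 days after inoculation. Compounds tested at 500 or 100 mg/L.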

Phytophthora capsici = assay: Antifungal activity against Phytophthora capsici assessed as reduction in growth at 50 mg/l by mycelium growth rate method relative to control; type: functional; how it was run: as §3
Fusarium fujikuroi = assay: Antifungal activity against Gibberella fujikuroi assessed as reduction in growth at 50 mg/l by mycelium growth rate method relative to control; type: functional; how it was run: as §3
Ceratobasidium cereale [8] = assay: Antifungal activity against Rhizoctonia cerealis assessed as reduction in growth at 50 mg/l by mycelium growth rate method relative to control; type: functional; how it was run: as §3
Arabidopsis thaliana [9] = assay: Inhibition of Arabidopsis thaliana AHAS catalytic subunit using pyruvate as substrate at 10 uM measured after 30 mins by colorimetric method relative to control; how it was run: as §4
Candida albicans [10] = assay: Antifungal activity against Candida albicans SC5314 grown in RPMI 1640 medium incubated for 24 hrs by microdilution method; type: functional; conditions: SC5314, 24 h; how it was run: as §2
Arabidopsis thaliana [11] = assay: Inhibition of Arabidopsis thaliana AHAS catalytic subunit using pyruvate as substrate at 100 uM measured after 30 mins by colorimetric method relative to control; how it was run: as §4
Candida albicans [12] = assay: Antifungal activity against Candida albicans isolate 17 grown in RPMI 1640 medium incubated for 24 hrs by microdilution method; type: functional; conditions: isolate 17, 24 h; how it was run: as §2
Candida albicans [13] = assay: Inhibition of Candida albicans AHAS catalytic subunit at 100 uM using pyruvate as substrate measured after 30 mins by colorimetric method relative to control; how it was run: as §4
Tobacco mosaic virus [14] = assay: Antiviral activity against Tobacco mosaic virus inoculated in Nicotiana tabacum leaves assessed as passivation by measuring local lesion numbers at 500 mg/l pre-incubated with virus for 30 mins followed by inoculation and measured up to 4 days; type: functional; how it was run: as §5
Mythimna separata = assay: Insecticidal activity against Mythimna separata assessed as larval mortality at 600 mg/l by leaf-dip method; type: functional
Candida albicans [15] = assay: Antifungal activity against Candida albicans isolate g5 grown in RPMI 1640 medium incubated for 24 hrs by microdilution method; type: functional; conditions: isolate g5, 24 h; how it was run: as §2
[16] = system: Severe acute respiratory syndrome-related coronavirus; assay: Inhibition of SARS coronavirus M protease using AVLQSGFRKK as substrate at 20 uM by FRET assay relative to control
How it was run: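 Purified SARS-CoV Mpro assayed by FRET. Protein, compound and substrate were preheated at 37 °C and oscillated. Fluorescence (ex 320/em 405 nm) was read every 5 s for 200 reads.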

Colletotrichum = assay: Antifungal activity against Colletotrichum (W. anthracnose) assessed as reduction in growth at 50 mg/l by mycelium growth rate method relative to control; type: functional; how it was run: as §3
Candida albicans [17] = assay: Antifungal activity against Candida albicans isolate g5 grown in YNB medium incubated for 24 hrs by microdilution method; type: functional; conditions: isolate g5, 24 h; how it was run: as §2
Candida albicans [18] = assay: Antifungal activity against Candida albicans SC5314 grown in YNB medium incubated for 24 hrs by microdilution method; type: functional; conditions: SC5314, 24 h; how it was run: as §2

Row | SMILES | inhibition (INH) [1] | MIC (Candida albicans [3]) | inhibition at 50 µg/mL [4] | inhibition (INH) [5] | inhibition at 50 µg/mL (Sclerotinia sclerotiorum) | inhibition (Candida albicans [6]) | inhibition at 50 µg/mL (Phytophthora capsici) | inhibition at 50 µg/mL (Fusarium fujikuroi) | inhibition at 50 µg/mL (Ceratobasidium cereale [8]) | inhibition (Arabidopsis thaliana [9]) | MIC (Candida albicans [10]) | inhibition (Arabidopsis thaliana [11]) | MIC (Candida albicans [12]) | inhibition (Candida albicans [13]) | inhibition at 500 µg/mL (Tobacco mosaic virus [14]) | MIC (Candida albicans [15]) | inhibition [16] | inhibition at 50 µg/mL (Colletotrichum) | MIC (Candida albicans [17]) | MIC (Candida albicans [18]) | also measured
1 | COc1nc(OC)nc(Sc2ccc(C#N)cc2Br)n1 | 0% | > 100 µg/mL | 56.3% | 25% | 13.9% | 32.1% | 8.3% | 51.5% | 94% | 53.1% | > 100 µg/mL | 98.3% | > 100 µg/mL | 68.6% | 0% | > 100 µg/mL | 39.3% | 19% | > 100 µg/mL | > 100 µg/mL | EC50 (Ceratobasidium cereale [2]): 12.4 µg/mL (≈ 35.1 µM); inhibition (Tobacco mosaic virus [7]): inactive; mortality at 600 µg/mL (Mythimna separata): 30%
2 | N#Cc1c(Cl)c(Cl)c(Cl)c(C#N)c1Cl [CHLOROTHALONIL] | – | – | 92.5% | – | 87.6% | – | 80.8% | 75.4% | 96.8% | – | – | – | – | – | – | – | – | 78.6% | – | – | EC50 (Ceratobasidium cereale [2]): 5.3 µg/mL (≈ 19.9 µM)
3 | COc1cc(OC)nc(Sc2ccc(Cl)cc2C(=O)O)n1 | 0% | > 100 µg/mL | 40.6% | 54.5% | 63.9% | 80.6% | 41.7% | 48.5% | 89.3% | 34% | > 100 µg/mL | 100% | > 100 µg/mL | 96.6% | 0% | > 100 µg/mL | 4.6% | 52.4% | > 100 µg/mL | > 100 µg/mL | EC50 (Ceratobasidium cereale [2]): 14.1 µg/mL (≈ 43.2 µM); inhibition (Tobacco mosaic virus [7]): inactive; mortality at 600 µg/mL (Mythimna separata): 5%
4 | COc1cc(OC)nc(Sc2ccc(C(=O)O)cc2Cl)n1 | 30.6% | > 100 µg/mL | 76.6% | 73.4% | 83.3% | 62.3% | 41.7% | 60.6% | 89.3% | 31.4% | > 100 µg/mL | 100% | > 100 µg/mL | 85% | 0% | > 100 µg/mL | 0% | 28.6% | > 100 µg/mL | > 100 µg/mL | EC50 (Ceratobasidium cereale [2]): 9.2 µg/mL (≈ 28.2 µM); inhibition (Tobacco mosaic virus [7]): inactive; mortality at 600 µg/mL (Mythimna separata): 50%
5 | COc1cc(OC)nc(Sc2ccc(C(=O)O)cc2Br)n1 | 0% | 12.5 µg/mL (≈ 33.7 µM) | 51.6% | 26.4% | 50% | 70.7% | 42.7% | 39.4% | 96.4% | 48.9% | > 100 µg/mL | 100% | > 100 µg/mL | 94.6% | 0% | > 100 µg/mL | 0% | 45.2% | 25 µg/mL (≈ 67.3 µM) | 25 µg/mL (≈ 67.3 µM) | EC50 (Ceratobasidium cereale [2]): 11.4 µg/mL (≈ 30.7 µM); inhibition (Tobacco mosaic virus [7]): inactive; mortality at 600 µg/mL (Mythimna separata): 50%
6 | COc1cc(OC)nc(Sc2ccc(C(=O)O)cc2F)n1 | 48% | > 100 µg/mL | 50% | 82.2% | 83.3% | 81.7% | 58.3% | 48.5% | 91.7% | 40% | > 100 µg/mL | 100% | > 100 µg/mL | 91.7% | 46.5% | > 100 µg/mL | 26.8% | 40.5% | > 100 µg/mL | > 100 µg/mL | EC50 (Ceratobasidium cereale [2]): 11.8 µg/mL (≈ 38 µM); inhibition at 100 µg/mL (Tobacco mosaic virus [7]): 6.8%; mortality at 600 µg/mL (Mythimna separata): 30%
7 | COc1nc(OC)nc(Oc2cccc(I)c2)n1 | 80.2% | > 100 µg/mL | 59.4% | 88.1% | 66.7% | 0% | 33.3% | 6.1% | 90.5% | 8.9% | > 100 µg/mL | 84.7% | > 100 µg/mL | 29.4% | 17.1% | > 100 µg/mL | 0% | 23.8% | > 100 µg/mL | > 100 µg/mL | EC50 (Ceratobasidium cereale [2]): 10.9 µg/mL (≈ 30.4 µM); inhibition (Tobacco mosaic virus [7]): inactive
8 | COc1nc(OC)nc(Sc2ccc(Cl)cc2C#N)n1 | 0% | > 100 µg/mL | 71.9% | 16.6% | 27.8% | 52.1% | 16.7% | 33.3% | 45.2% | 44.9% | > 100 µg/mL | 71.3% | > 100 µg/mL | 79.9% | 0% | > 100 µg/mL | 85.1% | 23.8% | > 100 µg/mL | > 100 µg/mL | inhibition (Tobacco mosaic virus [7]): inactive; mortality at 600 µg/mL (Mythimna separata): 0%
9 | COc1nc(OC)nc(Sc2ccc(F)cc2C(=O)O)n1 | 1.6% | 50 µg/mL (≈ 161 µM) | 45.3% | 33.3% | 55.6% | 56.1% | 16.7% | 30.3% | 57.1% | 3.3% | > 100 µg/mL | 68.6% | 100 µg/mL (≈ 321 µM) | 77.6% | 0% | > 100 µg/mL | 94.5% | 19% | > 100 µg/mL | > 100 µg/mL | inhibition (Tobacco mosaic virus [7]): inactive; mortality at 600 µg/mL (Mythimna separata): 80%
